# Results taken from ChEMBL document CHEMBL1155465, “"Viologen" dendrimers as antiviral agents: the effect of charge number and distance” (J Med Chem, 2010).
# pEC50: −log10 of the molar value. Active and inactive are the calls of the source. The rule behind the calls is not given here.
# Assays:
# [1] = tested on: Human immunodeficiency virus 1; assay: Antiviral activity against HIV1 3B infected in human MT4 cells after 5 days by MTT assay; format: functional, organism-based; settings: Human immunodeficiency virus 1, 3B, MT4, 120 h
# Summary of the method: (§1)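 MT-4 cells in RPMI 1640 with 10% heat-inactivated FCS, 2 mM L-glutamine, 0.1% bicarbonate and gentamicin, seeded at 6 × 10⁵ cells/mL final with virus or mock infection. Viability read by MTT after 5 days at 540 and 690 nm, using the median OD of three wells. CC50 is 50% loss of mock-infected OD540. EC50 is 50% inhibition of virus-induced CPE. SI = CC50/EC50. Mean ± SD of ≥2 experiments.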
# [2] = tested on: Human immunodeficiency virus 2; assay: Antiviral activity against HIV2 ROD infected in human MT4 cells after 5 days by MTT assay; format: functional, organism-based; settings: Human immunodeficiency virus 2, ISOLATE ROD, MT4, 120 h; summary of the method: as §1
# [3] = tested on: Simian immunodeficiency virus; assay: Antiviral activity against SIV MAC251 infected in human MT4 cells after 5 days by MTT assay; format: functional, organism-based; settings: MAC251, MT4, 120 h; summary of the method: as §1
# [4] = Cytotoxicity against human MT4 cells after 5 days by MTT assay; format: cell-based; summary of the method: as §1
# [5] = Selectivity index, ratio of CC50 for human MT4 cells to EC50 for HIV1 3B; format: toxicity, cell-based; settings: read-out: Ratio CC50/EC50; summary of the method: as §1
# [6] = tested on: Human immunodeficiency virus 1; assay: Antiviral activity against HIV1 3B infected in human PBMC assessed as inhibition of viral p24 antigen production by ELISA; format: functional, organism-based; settings: Human immunodeficiency virus 1, 3B
# Summary of the method: (§2)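 PBMCs infected with HIV-1 IIIB and cultured with a range of compound concentrations. EC50 is 50% inhibition of supernatant p24 core antigen (ELISA) relative to drug-free culture. CC50 is 50% reduction in cell viability. SI = CC50/EC50. Mean ± SD of ≥2 experiments.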
# [7] = Cytotoxicity against human PBMC after 5 days by MTT assay; format: cell-based; summary of the method: as §2
# [8] = Selectivity index, ratio of CC50 for human PBMC to EC50 for HIV1 3B; summary of the method: as §2
# Human alphaherpesvirus 1 [9] = assay: Antiviral activity against HSV1 KOS infected in human E6SM cell assessed as inhibition of virus-induced cytopathicity; format: functional, organism-based; settings: Human alphaherpesvirus 1, KOS
# Human alphaherpesvirus 2 = assay: Antiviral activity against HSV2 G infected in human E6SM cell assessed as inhibition of virus-induced cytopathicity; format: functional, organism-based; settings: Human alphaherpesvirus 2, strain G
# Vaccinia virus = assay: Antiviral activity against Vaccina virus infected in human E6SM cell assessed as inhibition of virus-induced cytopathicity; format: functional, organism-based; settings: Orthopoxvirus vaccinia
# [10] = tested on: Vesicular stomatitis virus; assay: Antiviral activity against VSV infected in human E6SM cell assessed as inhibition of virus-induced cytopathicity; format: functional, organism-based
# Human alphaherpesvirus 1 [11] = assay: Antiviral activity against TK-deficient acyclovir-resistant HSV1 KOS infected in human E6SM cell assessed as inhibition of virus-induced cytopathicity; format: functional, organism-based; settings: Human alphaherpesvirus 1, KOS
# [12] = tested on: Vesicular stomatitis virus; assay: Antiviral activity against VSV infected in human HeLa cell assessed as inhibition of virus-induced cytopathicity; format: functional, organism-based
# [13] = tested on: Respiratory syncytial virus; assay: Antiviral activity against RSV infected in human HeLa cell assessed as inhibition of virus-induced cytopathicity; format: functional, organism-based
# [14] = Cytotoxicity against human E6SM cells by MTT assay; format: cell-based
# [15] = Cytotoxicity against human HeLa cells by MTT assay; format: cell-based
# Human respirovirus 3 = assay: Antiviral activity against Parainfluenza virus 3 infected in african green monkey Vero cells assessed as inhibition of virus-induced cytopathicity; format: functional, organism-based; settings: Human respirovirus 3, Vero
# Reovirus sp. = assay: Antiviral activity against Reovirus infected in african green monkey Vero cells assessed as inhibition of virus-induced cytopathicity; format: functional, organism-based
# Sindbis virus = assay: Antiviral activity against Sindbis virus infected in african green monkey Vero cells assessed as inhibition of virus-induced cytopathicity; format: functional, organism-based
# Punta Toro virus = assay: Antiviral activity against Punta Toro virus infected in african green monkey Vero cells assessed as inhibition of virus-induced cytopathicity; format: functional, organism-based
# [16] = Cytotoxicity against african green monkey Vero cells by MTT assay; format: cell-based; settings: chlorocebus sabaeus
# [17] = tested on: Human immunodeficiency virus; assay: Antiviral activity against HIV SO6141 infected in human MT4 cells after 5 days by MTT assay; format: functional, organism-based; settings: Human immunodeficiency virus 1, SO6141, MT4, 120 h; summary of the method: as §1
# [18] = tested on: Human immunodeficiency virus 1; assay: Antiviral activity against HIV1 3B infected in human MT4 cells assessed as time-of-addition prolongation at 2 ug/ml after 31 hrs post infection by ELISA; format: functional
# Summary of the method: (§3)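 Time-of-addition: MT-4 cells infected with HIV-1 IIIB at moi 0.5 for a 1 h adsorption, then plated at 45000 cells/well at 37 °C. Compound added at 0, 1, 2, 3, 4, 5, 6, 7, 8, 24 or 25 h post-infection. Supernatant p24 antigen measured by ELISA at 31 h post-infection.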
# [19] = tested on: Human immunodeficiency virus 1; assay: Antiviral activity against HIV1 3B infected in human A72 Jurkat cells assessed as inhibition of GFP expression after 48 hrs by flow cytometry; format: functional, organism-based; settings: Human immunodeficiency virus 1, 3B
# Summary of the method: (§4)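 Acutely infected A72 Jurkat cells. EC50 (μg/mL) is the concentration giving 50% inhibition of GFP expression relative to drug-free infection. CC50 is 50% reduction in cell viability. SI = CC50/EC50. Mean ± SD of ≥2 experiments.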
# [20] = tested on: Human immunodeficiency virus 2; assay: Antiviral activity against HIV2 ROD infected in human A72 Jurkat cells assessed as inhibition of GFP expression after 48 hrs by flow cytometry; format: functional, organism-based; settings: Human immunodeficiency virus 2, ISOLATE ROD; summary of the method: as §4
# [21] = tested on: Human immunodeficiency virus 1; assay: Antiviral activity against HIV1 NL4-3 infected in human A72 Jurkat cells assessed as inhibition of GFP expression after 48 hrs by flow cytometry; format: functional, organism-based; settings: Human immunodeficiency virus 1, NL4-3, Jurkat; summary of the method: as §4
# [22] = tested on: Human immunodeficiency virus; assay: Antiviral activity against AZT-resistant HIV infected in human A72 Jurkat cells assessed as inhibition of GFP expression after 48 hrs by flow cytometry; format: functional, organism-based; settings: Human immunodeficiency virus 1, Jurkat; summary of the method: as §4
# [23] = tested on: Human immunodeficiency virus; assay: Antiviral activity against HIV S056 infected in human A72 Jurkat cells assessed as inhibition of GFP expression after 48 hrs by flow cytometry; format: functional, organism-based; settings: Human immunodeficiency virus 1, S056, Jurkat; summary of the method: as §4
# [24] = tested on: Human immunodeficiency virus; assay: Antiviral activity against HIV S067 infected in human A72 Jurkat cells assessed as inhibition of GFP expression after 48 hrs by flow cytometry; format: functional, organism-based; settings: Human immunodeficiency virus 1, S067, Jurkat; summary of the method: as §4
# [25] = tested on: Human immunodeficiency virus; assay: Antiviral activity against HIV S07 infected in human A72 Jurkat cells assessed as inhibition of GFP expression after 48 hrs by flow cytometry; format: functional, organism-based; settings: Human immunodeficiency virus 1, S07, Jurkat; summary of the method: as §4
# [26] = Cytotoxicity against human Jurkat A72 cells by MTT assay; format: cell-based; summary of the method: as §4
# [27] = Selectivity index, ratio of CC50 for human Jurkat A72 cells to EC50 for HIV1 3B; format: toxicity, cell-based; summary of the method: as §4
# [28] = tested on: Human immunodeficiency virus 1; assay: Antiviral activity against HIV1 3B infected in human MT4 cells assessed as time-of-addition prolongation at 0.5 ug/ml after 31 hrs post infection by ELISA; format: functional; summary of the method: as §3
# [29] = tested on: Human immunodeficiency virus 1; assay: Antiviral activity against HIV1 NL4-3 pseudotyped with VSV-G envelope infected in human C8166 cells assessed as inhibition of GFP expression after 48 hrs by flow cytometry; format: functional, organism-based
# Summary of the method: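 VSV-G-pseudotyped (env-deficient) GFP-encoding NL4.3 taken from transfection supernatant at 60 h and clarified at 450g for 10 min. Used to infect 3 × 10⁴ C8166 cells (RPMI 1640, 10% FCS) with graded compound concentrations. GFP expression read by flow cytometry 48 h post-infection, with the no-compound infection control set as 100%.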
SMILES,pEC50 [1],pEC50 [2],pEC50 [3],CC50 at 120 h [4] [µM],selectivity ratio [5],EC50 [6] [µg/mL],CC50 at 120 h [7] [µg/mL],Ratio CC50/EC50 [8],EC50 (Human alphaherpesvirus 1 [9]) [µg/mL],EC50 (Human alphaherpesvirus 2) [µg/mL],EC50 (Vaccinia virus) [µg/mL],EC50 [10] [µg/mL],EC50 (Human alphaherpesvirus 1 [11]) [µg/mL],EC50 [12] [µg/mL],EC50 [13] [µg/mL],MCC [14] [µg/mL],MCC [15] [µg/mL],EC50 (Human respirovirus 3) [µg/mL],EC50 (Reovirus sp.) [µg/mL],EC50 (Sindbis virus) [µg/mL],other results
CC[n+]1ccc(-c2cc[n+](Cc3cc(C[n+]4ccc(-c5cc[n+](CC)cc5)cc4)cc(C[n+]4ccc(-c5cc[n+](Cc6cc(C[n+]7ccc(-c8cc[n+](Cc9cc(C[n+]%10ccc(-c%11cc[n+](CC)cc%11)cc%10)cc(C[n+]%10ccc(-c%11cc[n+](CC)cc%11)cc%10)c9)cc8)cc7)cc(-[n+]7ccc(-c8cc[n+](-c9cc(C[n+]%10ccc(-c%11cc[n+](Cc%12cc(C[n+]%13ccc(-c%14cc[n+](CC)cc%14)cc%13)cc(C[n+]%13ccc(-c%14cc[n+](CC)cc%14)cc%13)c%12)cc%11)cc%10)cc(C[n+]%10ccc(-c%11cc[n+](Cc%12cc(C[n+]%13ccc(-c%14cc[n+](CC)cc%14)cc%13)cc(C[n+]%13ccc(-c%14cc[n+](CC)cc%14)cc%13)c%12)cc%11)cc%10)c9)cc8)cc7)c6)cc5)cc4)c3)cc2)cc1.F[P-](F)(F)(F)(F)F.F[P-](F)(F)(F)(F)F.F[P-](F)(F)(F)(F)F.F[P-](F)(F)(F)(F)F.F[P-](F)(F)(F)(F)F.F[P-](F)(F)(F)(F)F.F[P-](F)(F)(F)(F)F.F[P-](F)(F)(F)(F)F.F[P-](F)(F)(F)(F)F.F[P-](F)(F)(F)(F)F.F[P-](F)(F)(F)(F)F.F[P-](F)(F)(F)(F)F.F[P-](F)(F)(F)(F)F.F[P-](F)(F)(F)(F)F.F[P-](F)(F)(F)(F)F.F[P-](F)(F)(F)(F)F.F[P-](F)(F)(F)(F)F.F[P-](F)(F)(F)(F)F.F[P-](F)(F)(F)(F)F.F[P-](F)(F)(F)(F)F.F[P-](F)(F)(F)(F)F.F[P-](F)(F)(F)(F)F.F[P-](F)(F)(F)(F)F.F[P-](F)(F)(F)(F)F.F[P-](F)(F)(F)(F)F.F[P-](F)(F)(F)(F)F,5.85,5.01,≤ 6.31,> 18.6,13.3,> 0.52,0.52,<1,6,50,> 50,> 50,30,> 50,50,> 50,> 50,> 50,> 50,> 50,EC50 (Punta Toro virus): > 50 µg/mL; MCC [16]: > 50 µg/mL; pEC50 [17]: 5.91
CC[n+]1ccc(-c2cc[n+](Cc3cc(C[n+]4ccc(-c5cc[n+](CC)cc5)cc4)cc(-[n+]4ccc(-c5cc[n+](-c6cc(C[n+]7ccc(-c8cc[n+](CC)cc8)cc7)cc(C[n+]7ccc(-c8cc[n+](CC)cc8)cc7)c6)cc5)cc4)c3)cc2)cc1.F[P-](F)(F)(F)(F)F.F[P-](F)(F)(F)(F)F.F[P-](F)(F)(F)(F)F.F[P-](F)(F)(F)(F)F.F[P-](F)(F)(F)(F)F.F[P-](F)(F)(F)(F)F.F[P-](F)(F)(F)(F)F.F[P-](F)(F)(F)(F)F.F[P-](F)(F)(F)(F)F.F[P-](F)(F)(F)(F)F,6.00,< 4.31,< 4.31,> 49,48.5,0.79,26.8,34,6,50,> 50,> 50,30,> 50,50,> 50,> 50,> 50,> 50,> 50,EC50 (Punta Toro virus): > 50 µg/mL; MCC [16]: > 50 µg/mL; pEC50 [17]: < 4.31
Cc1ccnc2c1NC(=O)c1cccnc1N2C1CC1 [NEVIRAPINE],–,–,–,–,–,–,–,–,–,–,–,–,–,–,–,–,–,–,–,–,Time [18]: 10 h; EC50 [19]: 0.008 µg/mL; EC50 [20]: > 2 µg/mL; EC50 [21]: 0.008 µg/mL; EC50 [22]: 0.005 µg/mL; EC50 [23]: < 0.2 µg/mL; EC50 [24]: 0.016 µg/mL; EC50 [25]: 0.012 µg/mL; CC50 [26]: > 2 µg/mL; selectivity ratio [27]: > 250
Cc1cn([C@H]2C[C@H](N=[N+]=[N-])[C@@H](CO)O2)c(=O)[nH]c1=O [ZIDOVUDINE],–,–,–,–,–,–,–,–,–,–,–,–,–,–,–,–,–,–,–,–,Time [28]: 5 h
c1cc(CN2CCCNCCNCCCNCC2)ccc1CN1CCCNCCNCCCNCC1,–,–,–,–,–,–,–,–,–,–,–,–,–,–,–,–,–,–,–,–,inhibition [29]: inactive
